In ChEMBL document CHEMBL4665633, “Cereblon versus VHL: Hijacking E3 ligases against each other using PROTACs” (Bioorg Med Chem, 2019):
Active and inactive are the calls of the source. No cut-off for these calls is given here.

How the values were obtained:
Type in all cases: cell-based
[1] = target: T1, Protein cereblon/von Hippel-Lindau disease tumor suppressor (Homo sapiens, UniProt P40337+Q96SW2); test: Protac activity at VHL/CRBN in human HeLa cells assessed as pVHL19 protein abundance at 1 uM after 24 hrs by Western blot analysis relative to DMSO
T1 sequence (P40337 whole entry, looked up, canonical isoform): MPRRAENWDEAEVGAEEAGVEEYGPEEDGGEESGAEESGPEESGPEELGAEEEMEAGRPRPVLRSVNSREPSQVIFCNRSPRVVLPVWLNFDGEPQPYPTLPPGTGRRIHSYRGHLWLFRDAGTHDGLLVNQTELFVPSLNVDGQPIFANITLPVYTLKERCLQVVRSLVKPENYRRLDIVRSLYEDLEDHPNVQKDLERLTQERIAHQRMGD
T1 sequence (Q96SW2 whole entry, looked up, canonical isoform): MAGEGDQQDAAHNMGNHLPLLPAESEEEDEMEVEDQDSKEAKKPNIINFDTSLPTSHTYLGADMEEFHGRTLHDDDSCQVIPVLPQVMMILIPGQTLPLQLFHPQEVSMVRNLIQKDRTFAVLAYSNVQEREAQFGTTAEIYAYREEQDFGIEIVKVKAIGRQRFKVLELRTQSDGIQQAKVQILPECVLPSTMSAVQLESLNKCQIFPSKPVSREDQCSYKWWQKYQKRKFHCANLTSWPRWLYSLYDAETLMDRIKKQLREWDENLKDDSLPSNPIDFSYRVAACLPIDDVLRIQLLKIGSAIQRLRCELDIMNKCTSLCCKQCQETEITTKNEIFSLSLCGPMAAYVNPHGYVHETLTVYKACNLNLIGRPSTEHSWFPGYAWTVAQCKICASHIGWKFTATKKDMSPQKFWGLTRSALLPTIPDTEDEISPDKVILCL
In short: (§1)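 HeLa cells seeded overnight, then exposed to 1 µM compound (0.1% v/v DMSO final) over a time course. Cells were DPBS-washed and RIPA-lysed with protease inhibitors and benzonase; equal protein was loaded. Immunoblots for CRBN and VHL isoforms were quantified against β-tubulin and reported relative to the averaged 0.1% DMSO vehicle.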

[2] = target: T1, Protein cereblon/von Hippel-Lindau disease tumor suppressor; test: Protac activity at VHL/CRBN in HEK293 cells assessed as pVHL30 protein abundance at 1000 nM after 4 hrs by Western blot analysis relative to DMSO
In short: (§2)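 HEK293 cells (DMEM, 10% FBS, penicillin/streptomycin, L-glutamine; 37 °C, 5% CO2; ≤30 passages) seeded at 1 × 10⁶ per well overnight, then treated with compound at 0.1% v/v final DMSO. Cells were lysed in RIPA with protease inhibitors and benzonase, then clarified. Equal Bradford-quantified protein was immunoblotted for CRBN/VHL. Bands were normalised to β-tubulin and expressed as % of mean 0.1% DMSO vehicle.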

[3] = target: T1, Protein cereblon/von Hippel-Lindau disease tumor suppressor; test: Protac activity at VHL/CRBN in HEK293 cells assessed as CRBN protein abundance at 100 nM after 4 hrs by Western blot analysis relative to DMSO; in short: as §2
[4] = target: T1, Protein cereblon/von Hippel-Lindau disease tumor suppressor; test: Protac activity at VHL/CRBN in human HeLa cells assessed as CRBN protein abundance at 1 uM after 2 hrs by Western blot analysis relative to DMSO; in short: as §1
[5] = target: T1, Protein cereblon/von Hippel-Lindau disease tumor suppressor; test: Protac activity at VHL/CRBN in human HeLa cells assessed as pVHL30 protein abundance at 1 uM after 1 hr by Western blot analysis relative to DMSO; in short: as §1
[6] = target: T1, Protein cereblon/von Hippel-Lindau disease tumor suppressor; test: Protac activity at VHL/CRBN in HEK293 cells assessed as induction of VHL degradation at 1 uM after 1 to 24 hrs by Western blot analysis; details: time hrs 1-24
[7] = target: T1, Protein cereblon/von Hippel-Lindau disease tumor suppressor; test: Protac activity at VHL/CRBN in HEK293 cells assessed as CRBN protein abundance at 1 uM after 2 hrs by Western blot analysis relative to DMSO; in short: as §2
[8] = target: T1, Protein cereblon/von Hippel-Lindau disease tumor suppressor; test: Protac activity at VHL/CRBN in HEK293 cells assessed as CRBN protein abundance at 1000 nM after 4 hrs by Western blot analysis relative to DMSO; in short: as §2
[9] = target: T1, Protein cereblon/von Hippel-Lindau disease tumor suppressor; test: Protac activity at VHL/CRBN in human HeLa cells assessed as induction of CRBN degradation at 10 nM after 4 hrs by Western blot analysis relative to control
In short: (§3)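 HeLa cells (5 × 10⁵, DMEM + 10% FBS, 37 °C, 5% CO₂, ≤30 passages) seeded overnight, then treated 4 h with compound at single or graded concentrations (0.1% v/v DMSO final). RIPA lysates equalised by Bradford; SDS-PAGE and anti-CRBN/anti-VHL immunoblots; bands normalised to β-tubulin and expressed as % of mean DMSO vehicle. DC₅₀ from fit of band intensity versus log[concentration].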

[10] = target: T1, Protein cereblon/von Hippel-Lindau disease tumor suppressor; test: Protac activity at VHL/CRBN in HEK293 cells assessed as CRBN protein abundance at 1 uM after 8 hrs by Western blot analysis relative to DMSO; in short: as §2
[11] = target: T1, Protein cereblon/von Hippel-Lindau disease tumor suppressor; test: Protac activity at VHL/CRBN in HEK293 cells assessed as pVHL19 protein abundance at 1 uM after 2 hrs by Western blot analysis relative to DMSO; in short: as §2
[12] = target: T1, Protein cereblon/von Hippel-Lindau disease tumor suppressor; test: Protac activity at VHL/CRBN in human HeLa cells assessed as CRBN protein abundance at 1 uM after 12 hrs by Western blot analysis relative to DMSO; in short: as §1
[13] = target: T1, Protein cereblon/von Hippel-Lindau disease tumor suppressor; test: Protac activity at VHL/CRBN in HEK293 cells assessed as pVHL19 protein abundance at 100 nM after 4 hrs by Western blot analysis relative to DMSO; in short: as §2
[14] = target: T1, Protein cereblon/von Hippel-Lindau disease tumor suppressor; test: Protac activity at VHL/CRBN in HEK293 cells assessed as pVHL30 protein abundance at 1 uM after 4 hrs by Western blot analysis relative to DMSO; in short: as §2
[15] = target: T1, Protein cereblon/von Hippel-Lindau disease tumor suppressor; test: Protac activity at VHL/CRBN in human HeLa cells assessed as CRBN protein abundance at 1 uM after 24 hrs by Western blot analysis relative to DMSO; in short: as §1
[16] = target: T1, Protein cereblon/von Hippel-Lindau disease tumor suppressor; test: Protac activity at VHL/CRBN in human HeLa cells assessed as pVHL19 protein abundance at 1 uM after 2 hrs by Western blot analysis relative to DMSO; in short: as §1
[17] = target: T1, Protein cereblon/von Hippel-Lindau disease tumor suppressor; test: Protac activity at VHL/CRBN in HEK293 cells assessed as pVHL19 protein abundance at 50 nM after 4 hrs by Western blot analysis relative to DMSO; in short: as §2
[18] = target: T1, Protein cereblon/von Hippel-Lindau disease tumor suppressor; test: Protac activity at VHL/CRBN in HEK293 cells assessed as pVHL30 protein abundance at 10 nM after 4 hrs by Western blot analysis relative to DMSO; in short: as §2
[19] = target: T1, Protein cereblon/von Hippel-Lindau disease tumor suppressor; test: Protac activity at VHL/CRBN in HEK293 cells assessed as CRBN protein abundance at 1 uM after 12 hrs by Western blot analysis relative to DMSO; in short: as §2
[20] = target: T1, Protein cereblon/von Hippel-Lindau disease tumor suppressor; test: Protac activity at VHL/CRBN in human HeLa cells assessed as pVHL19 protein abundance at 5000 nM after 4 hrs by Western blot analysis relative to DMSO; in short: as §3
[21] = target: T1, Protein cereblon/von Hippel-Lindau disease tumor suppressor; test: Protac activity at VHL/CRBN in human HeLa cells assessed as pVHL19 protein abundance at 500 nM after 4 hrs by Western blot analysis relative to DMSO; in short: as §3
[22] = target: T1, Protein cereblon/von Hippel-Lindau disease tumor suppressor; test: Protac activity at VHL/CRBN in human HeLa cells assessed as CRBN protein abundance at 1 uM after 4 hrs by Western blot analysis relative to DMSO; in short: as §1
[23] = target: T1, Protein cereblon/von Hippel-Lindau disease tumor suppressor; test: Protac activity at VHL/CRBN in human HeLa cells assessed as CRBN protein abundance at 10000 nM after 4 hrs by Western blot analysis relative to DMSO; in short: as §3
[24] = target: T1, Protein cereblon/von Hippel-Lindau disease tumor suppressor; test: Protac activity at VHL/CRBN in human HeLa cells assessed as pVHL19 protein abundance at 1 uM after 1 hr by Western blot analysis relative to DMSO; in short: as §1
[25] = target: T1, Protein cereblon/von Hippel-Lindau disease tumor suppressor; test: Protac activity at VHL/CRBN in HEK293 cells assessed as pVHL30 protein abundance at 500 nM after 4 hrs by Western blot analysis relative to DMSO; in short: as §2
[26] = target: T1, Protein cereblon/von Hippel-Lindau disease tumor suppressor; test: Protac activity at VHL/CRBN in HEK293 cells assessed as pVHL19 protein abundance at 1 uM after 24 hrs by Western blot analysis relative to DMSO; in short: as §2
[27] = target: T1, Protein cereblon/von Hippel-Lindau disease tumor suppressor; test: Protac activity at VHL/CRBN in HEK293 cells assessed as pVHL30 protein abundance at 5 nM after 4 hrs by Western blot analysis relative to DMSO; in short: as §2
[28] = target: T1, Protein cereblon/von Hippel-Lindau disease tumor suppressor; test: Protac activity at VHL/CRBN in human HeLa cells assessed as pVHL19 protein abundance at 1 uM after 4 hrs by Western blot analysis relative to DMSO; in short: as §1
[29] = target: T1, Protein cereblon/von Hippel-Lindau disease tumor suppressor; test: Protac activity at VHL/CRBN in human HeLa cells assessed as pVHL30 protein abundance at 1 uM after 8 hrs by Western blot analysis relative to DMSO; in short: as §1
[30] = target: T1, Protein cereblon/von Hippel-Lindau disease tumor suppressor; test: Protac activity at VHL/CRBN in HEK293 cells assessed as pVHL30 protein abundance at 1 uM after 1 hr by Western blot analysis relative to DMSO; in short: as §2

- Activity [1]: 100%
- Activity [2]: 127%
- Activity [3]: 63%
- Activity [4]: 27%
- Activity [5]: 100%
- Activity [6]: inactive
- Activity [7]: 9%
- Activity [8]: 23%
- Activity [9]: 19%
- Activity [10]: 2%
- Activity [11]: 109%
- Activity [12]: 12%
- Activity [13]: 111%
- Activity [14]: 98%
- Activity [15]: 13%
- Activity [16]: 95%
- Activity [17]: 111%
- Activity [18]: 135%
- Activity [19]: 6%
- Activity [20]: 115%
- Activity [21]: 106%
- Activity [22]: 19%
- Activity [23]: 86%
- Activity [24]: 100%
- Activity [25]: 130%
- Activity [26]: 101%
- Activity [27]: 117%
- Activity [28]: 100%
- Activity [29]: 116%
- Activity [30]: 88%
Compound: Cc1ncsc1-c1ccc(CNC(=O)[C@@H]2C[C@@H](O)CN2C(=O)[C@@H](NC(=O)COCCCCCOCCOCCCCCOCC(=O)NCCNc2cccc3c2C(=O)N(C2CCC(=O)NC2=O)C3=O)C(C)(C)C)cc1 (stereo not given in full)
